Activity calls are given as the source filed them.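 Rule for the calls: active = inhibition of diacylglycerol lipase beta of at least 50% in a gel probe-labeling test; inactive = inhibition under 50%.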
Molecular target: Diacylglycerol lipase-beta (Mus musculus) (UniProt Q91WC9)
Test: mouse DAGLb inhibition, probe-labelling competition – biochemical, in-gel fluorescence, HEK293T membranes, overexpressed mouse DAGLb, set 1, late-stage follow-up (AID 602302)
Conditions: HEK293T membrane overexpressing mouse DAGLb, gel ABPP fluorescence; at 0.1 µM; hits give high values
Summary of the method: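 Material: membrane proteome of transiently transfected HEK293T cells, overexpressed mouse DAGLb. Amount: membrane protein at 0.3 mg/mL. Dosing: one dose, 0.1 µM. Timing: compound preincubation 30 min, then probe labeling 30 min, both 37 °C.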

Sequence of Diacylglycerol lipase-beta (Mus musculus) (Q91WC9 whole entry, looked up): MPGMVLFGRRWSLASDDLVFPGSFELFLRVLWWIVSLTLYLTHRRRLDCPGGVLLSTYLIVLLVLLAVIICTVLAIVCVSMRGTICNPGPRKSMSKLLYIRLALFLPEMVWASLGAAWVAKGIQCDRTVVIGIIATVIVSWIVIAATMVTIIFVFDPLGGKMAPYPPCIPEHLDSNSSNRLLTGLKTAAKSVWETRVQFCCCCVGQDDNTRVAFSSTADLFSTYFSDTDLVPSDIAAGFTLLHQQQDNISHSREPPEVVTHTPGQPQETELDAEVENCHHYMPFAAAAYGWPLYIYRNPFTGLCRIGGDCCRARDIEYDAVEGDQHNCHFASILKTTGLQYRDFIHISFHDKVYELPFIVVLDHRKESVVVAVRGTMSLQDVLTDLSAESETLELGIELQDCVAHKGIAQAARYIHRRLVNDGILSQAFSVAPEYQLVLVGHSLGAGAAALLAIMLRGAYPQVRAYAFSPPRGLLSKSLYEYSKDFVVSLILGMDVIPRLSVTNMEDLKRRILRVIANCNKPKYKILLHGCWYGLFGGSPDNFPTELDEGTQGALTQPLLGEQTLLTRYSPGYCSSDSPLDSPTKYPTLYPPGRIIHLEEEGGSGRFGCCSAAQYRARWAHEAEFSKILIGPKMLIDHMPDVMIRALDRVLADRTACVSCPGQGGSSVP

inhibition | Compound
31% (inactive) | O=C(N1CCCCC1Cc1ccccc1)n1cc(-c2ccc(-c3ccc(C(F)(F)F)cc3)cc2)nn1 (stereo not given)
71% | O=C(N(CCc1ccccc1)Cc1ccco1)n1cc(-c2ccc(OC(F)(F)F)cc2)nn1
66% | O=C(N1CCCCC1Cc1ccccc1)n1cc(-c2ccc(-c3ccccc3Cl)cc2)nn1 (stereo not given)
38% (inactive) | O=C(N1CCCCC1Cc1ccccc1)n1cc(-c2ccc(-c3ccc(OC(F)(F)F)cc3)cc2)nn1 (stereo not given)
44% (inactive) | O=C(N1CCCCC1Cc1ccccc1)n1cc(-c2ccc(-c3cccc(C(F)(F)F)c3)cc2)nn1 (stereo not given)
18% (inactive) | O=C(N1CCCCC1Cc1ccccc1)n1cc(-c2ccccc2-c2ccccc2)nn1 (stereo not given)
67% | O=C(N1CCCCC1Cc1ccccc1)n1cc(-c2ccc(-c3ccccc3CO)cc2)nn1 (stereo not given)
18% (inactive) | O=C(N1CCCCC1Cc1ccccc1)n1cc(-c2ccc(-c3ccc4c(c3)OCO4)cc2)nn1 (stereo not given)
70% | CC(C)CN(CCc1ccccc1)C(=O)n1cc(-c2ccc(OC(F)(F)F)cc2)nn1
11% (inactive) | O=C(N1CCCCC1Cc1ccccc1)n1cc(-c2ccc(-c3cccc(CO)c3)cc2)nn1 (stereo not given)
27% (inactive) | O=C(N1CCCCC1Cc1ccccc1)n1cc(-c2cccc(-c3ccccc3)c2)nn1 (stereo not given)
0% (inactive) | O=C(N1CCCCC1Cc1ccccc1)n1ncc(-c2ccc(OC(F)(F)F)cc2)n1 (stereo not given)
52% | O=C(N1CCCCC1Cc1ccccc1)n1cc(-c2ccc(-c3ccoc3)cc2)nn1 (stereo not given)
59% | O=C(N1CCCCC1Cc1ccccc1)n1cc(-c2ccc(-c3ccccc3OC(F)(F)F)cc2)nn1 (stereo not given)
59% | O=C(N1CCCCC1Cc1ccccc1)n1cc(-c2ccc(-c3ccccc3C(F)(F)F)cc2)nn1 (stereo not given)
9% (inactive) | O=C(N1CCCCC1Cc1ccccc1)n1ncc(C(O)(c2ccccc2)c2ccccc2)n1 (stereo not given)
41% (inactive) | O=C(c1ccc(-c2cn(C(=O)N3CCCCC3Cc3ccccc3)nn2)cc1)N1CCCCC1 (stereo not given)
73% | CC(C)(C)OC(=O)NCCCCCN(CCc1ccccc1)C(=O)n1cc(-c2ccc(OC(F)(F)F)cc2)nn1
52% | O=C(N1CCCCC1Cc1ccccc1)n1cc(-c2ccc(OC(F)(F)F)cc2)nn1 (stereo not given)
10% (inactive) | O=C(c1ccc(-c2ccc(-c3cn(C(=O)N4CCCCC4Cc4ccccc4)nn3)cc2)cc1)N1CCCCC1 (stereo not given)
55% | O=C(N1CCCCC1Cc1ccccc1)n1cc(-c2cc(F)cc(F)c2)nn1 (stereo not given)
68% | O=C(N1CCCCC1Cc1ccccc1)n1cc(-c2ccc(Br)cc2)nn1 (stereo not given)
63% | Cc1ccccc1-c1ccc(-c2cn(C(=O)N3CCCCC3Cc3ccccc3)nn2)cc1 (stereo not given)
55% | COc1ccccc1-c1ccc(-c2cn(C(=O)N3CCCCC3Cc3ccccc3)nn2)cc1 (stereo not given)

Compound | inhibition
O=C(N1CCCCC1Cc1ccccc1)n1cc(-c2ccc(-c3ccccc3)cc2)nn1 (stereo not given) | 61%

— PubChem BioAssay AID602302 (The Scripps Research Institute Molecular Screening Center, 2012)
